Compound activity deposited in PubChem by Johns Hopkins Ion Channel Center.
MrgX1 allo act: positive allosteric modulators of MrgX1, primary screen, HEK293 cells, Fluo-4 calcium flux. FDSS; hits give high values. B-score at 10 µM. 310,000 compounds, 0.63% hits;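 active means plate-corrected calcium response at least 3 library SD above typical, normal starting fluorescence, not activating the receptor alone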;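 further: compound read alongside a low EC10 to EC30 dose of BAM8-22 agonist; peak minus trough fluorescence over baseline measured at the second addition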
Target sequence (Q96LB2 whole entry, looked up): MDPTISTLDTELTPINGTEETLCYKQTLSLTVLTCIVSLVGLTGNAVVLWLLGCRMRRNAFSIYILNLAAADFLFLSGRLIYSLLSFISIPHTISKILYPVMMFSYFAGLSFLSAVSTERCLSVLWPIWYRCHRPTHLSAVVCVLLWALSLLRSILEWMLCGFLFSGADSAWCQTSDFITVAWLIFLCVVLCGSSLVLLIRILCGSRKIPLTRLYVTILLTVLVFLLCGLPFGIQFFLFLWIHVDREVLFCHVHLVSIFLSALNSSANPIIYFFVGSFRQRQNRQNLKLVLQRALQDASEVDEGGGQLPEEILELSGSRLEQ
RGS4 act: RGS4 potentiators or activators, primary screen, cell-based, HEK293 M3R inducible RGS4, calcium flux; carbachol calcium flux Fluo4; hits give low values; B-score at 10 µM; 310,000 compounds, 0.92% hits; AID 463111, 2010;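 active means B-score of the integrated calcium signal more than 4 SD below the library mean, with starting fluorescence not abnormally high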;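 further: negative B-score means reduced calcium response which marks RGS4 activation or potentiation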
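Detection: kinetic calcium fluorescence imaging with Fluo4-AM dye, 2 µM / Material: HEK293 cells with stable M3R and inducible RGS4 / Schedule: recording 10 s baseline at 1 Hz, 100 s post-agonist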
RGS4 block: RGS4 inhibitors, primary screen, cell-based, HEK293 M3R inducible RGS4, calcium flux. AID 463165, 2010. 310,000 compounds, 0.45% hits. B-score at 10 µM. Fluo-4 calcium flux; hits give high values; triggered by carbachol at its EC20;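 active means B-score, a plate-corrected calcium signal, over three deviations above library mean, with baseline fluorescence within five deviations of library mean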;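 further: RGS4 expression induced by doxycycline in cells with stable M3 receptor; B-score is computed from the integrated fluorescence ratio over baseline after carbachol; higher B-score means a larger calcium signal and so more RGS4 inhibition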
Target sequence (P49798 whole entry, looked up): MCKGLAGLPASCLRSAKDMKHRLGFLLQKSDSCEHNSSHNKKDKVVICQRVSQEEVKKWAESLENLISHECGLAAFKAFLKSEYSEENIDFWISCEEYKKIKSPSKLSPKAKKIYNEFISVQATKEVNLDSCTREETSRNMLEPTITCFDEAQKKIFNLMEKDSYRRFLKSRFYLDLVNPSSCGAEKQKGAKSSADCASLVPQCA
MrgX1 agonist: agonists of human MrgX1 receptor, primary screen, HEK293 cells, Fluo-4 calcium flux; Fluo-4 calcium fluorescence, agonist mode; hits give high values; B-score at 10 µM; 310,000 compounds, 0.44% hits; AID 588627, 2011;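 active means calcium response B-score plate-corrected fluorescence ratio at least 3 library SD, with starting fluorescence B-score inside 5 SD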
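Test system: Stable human MrgX1 HEK293 cell line | Schedule: Overnight plating before 1 h dye loading | Read-out basis: Baseline-normalised fluorescence change ratio, B-scored | Detection: Kinetic calcium dye fluorescence, Fluo-4 NW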
MrgX1 antag: antagonists of human MrgX1 receptor, primary screen, HEK293 cells, Fluo-4 calcium flux. Mas-related G-protein coupled receptor member X1 (Homo sapiens), Q96LB2. BAM8-22 antagonism; hits give low values. B-score at 10 µM. 310,000 compounds, 1.3% hits;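 active means calcium-response B-score plate-corrected more than 3 library SD below zero, starting fluorescence within 5 deviations, no agonist response on first addition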;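 further: peak minus trough fluorescence over baseline after final BAM8-22 challenge near maximal dose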
MrgX1 antag conf: MrgX1 receptor antagonists, duplicate retest, confirmation, HEK293 cells, Fluo-4 calcium flux. shares compounds with MrgX1 antag. BAM8-22 calcium flux; hits give low values. remaining BAM8-22 calcium response % of control (hits give low values), % at 10 µM. 2,300 compounds, 19% hits;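 active means remaining agonist calcium response no higher than 100% minus 3 SD of agonist-only control wells, with starting fluorescence near control levels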;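 further: agonist BAM8-22 given at a near maximal EC90 to ECmax level; peak minus minimum fluorescence divided by baseline after agonist addition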
HEK293 Ca flux: nonspecific calcium signal in parental HEK293, confirmation, counter-screen for MrgX1 antagonist project, parental HEK293 cells, Fluo-4 calcium flux; fluorescence ratio F(max-min)/F0 at 10 µM; Fluo-4 calcium fluorescence, FDSS; shares compounds with MrgX1 antag; 4,000 compounds, 2% hits; AID 624111, 2012;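 active means duplicate-averaged calcium fluorescence ratio at least three times the standard deviation of buffer wells, a nonspecific response in parental cells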
HEK293 Ca counter: calcium response in parental HEK293 cells, primary screen, counter-screen for MrgX1 allosteric activator project, cell-based, Fluo-4 calcium flux, duplicate; 4,000 compounds, 0.4% hits; shares compounds with MrgX1 antag; fluorescence ratio F(max-min)/F0 at 10 µM; Fluo-4 fluorescence ratio; hits give high values;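 active means calcium fluorescence ratio, averaged over duplicates, at least 3 SD of the buffer-well ratio, meaning a nonspecific response in receptor-free cells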;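 further: untransfected parental HEK293 lacking MrgX1 used as counterscreen for MrgX1 allosteric activators; fluorescence change taken during the second addition on a kinetic imager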
HEK293 Ca cntr2: calcium response in parental HEK293 cells, primary screen, counter-screen for MrgX1 agonist project, cell-based, Fluo-4 calcium flux, duplicate, agonist mode. shares compounds with MrgX1 antag. Fluo-4 calcium fluorescence (FDSS); hits give high values. fluorescence ratio F(max-min)/F0 at 10 µM. 4,000 compounds, 8.7% hits;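 active means calcium fluorescence ratio at least three times the spread of buffer wells, meaning a non-specific response in parental cells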
Numbers stand for hits; ! = not confirmed by another sample. The list is not random: actives were taken first. Their share in the collection is about 3.5%.

How did CCN1CCN(c2oc(COc3ccc(Cl)cc3)nc2C#N)CC1 do in these assays?
MrgX1 allo act: inactive; RGS4 act: inactive; RGS4 block: inactive; MrgX1 agonist: inactive; MrgX1 antag: inactive

How did COc1ccc(OCc2nc3ccc(S(=O)(=O)Nc4ccccc4Cl)cc3[nH]2)cc1 do in these assays?
MrgX1 allo act: inactive; RGS4 act: inactive; RGS4 block: inactive; MrgX1 agonist: inactive; MrgX1 antag: -6.12; MrgX1 antag conf: inactive; HEK293 Ca flux: inactive; HEK293 Ca counter: inactive; HEK293 Ca cntr2: inactive

Results for COc1ccccc1OCC(O)CN1C(=O)NC(C)(C)C1=O (stereo not drawn) ?
MrgX1 allo act: inactive; RGS4 act: inactive; RGS4 block: inactive; MrgX1 agonist: inactive; MrgX1 antag: inactive

How did COc1ccccc1OCC(=O)OCC(=O)Nc1sccc1C(N)=O do in these assays?
MrgX1 allo act: inactive; RGS4 act: inactive; RGS4 block: inactive; MrgX1 agonist: inactive; MrgX1 antag: inactive

How did CCc1ccc(S(=O)(=O)/N=C2\C=C(Nc3ccc(C(=O)O)cc3)C(=O)c3ccccc32)cc1 do in these assays?
MrgX1 allo act: inactive; RGS4 act: inactive; RGS4 block: inactive; MrgX1 agonist: inactive; MrgX1 antag: -7.7; MrgX1 antag conf: 85%; HEK293 Ca flux: inactive; HEK293 Ca counter: inactive; HEK293 Ca cntr2: inactive

What do the screens show for `Cc1nc(Nc2ccccc2)sc1C(=O)Nc1ccccc1`?
MrgX1 allo act: inactive; RGS4 act: inactive; RGS4 block: inactive; MrgX1 agonist: inactive; MrgX1 antag: inactive

How did CC(N)C12CC3CC(CC(C3)C1)C2 (stereo not drawn) do in these assays?
MrgX1 allo act: inactive; RGS4 act: inactive; RGS4 block: inactive; MrgX1 agonist: inactive; MrgX1 antag: -5!; MrgX1 antag conf: inactive; HEK293 Ca flux: inactive; HEK293 Ca counter: inactive; HEK293 Ca cntr2: inactive

Results for Cn1ncc(Br)c1C(=O)NC1CCCCCCC1 ?
RGS4 act: inactive; RGS4 block: inactive

Results for COc1ccc(NC(=O)CN(C)C(=O)CSc2ccc3c(c2)OCCO3)cc1 ?
MrgX1 allo act: inactive; RGS4 act: inactive; RGS4 block: inactive; MrgX1 agonist: inactive; MrgX1 antag: -5.2; MrgX1 antag conf: inactive; HEK293 Ca flux: inactive; HEK293 Ca counter: inactive; HEK293 Ca cntr2: inactive

How did O=C(Nc1nsc(-c2ccccc2)n1)c1cccs1 do in these assays?
MrgX1 allo act: inactive; RGS4 act: inactive; RGS4 block: inactive; MrgX1 agonist: inactive; MrgX1 antag: -10; MrgX1 antag conf: inactive; HEK293 Ca flux: inactive; HEK293 Ca counter: inactive; HEK293 Ca cntr2: inactive

What do the screens show for `Cc1c(Cl)cccc1NC(=O)COC(=O)c1c2c(nc3ccccc13)CCN(Cc1ccccc1)C2`?
MrgX1 allo act: inactive; RGS4 act: inactive; RGS4 block: inactive; MrgX1 agonist: inactive; MrgX1 antag: inactive

How did CCOC(=S)SCC(=O)Nc1ncc(C)s1 do in these assays?
MrgX1 allo act: inactive; RGS4 act: inactive; RGS4 block: inactive; MrgX1 agonist: inactive; MrgX1 antag: inactive

Results for COc1ccc(CCNc2c(N)n(Cc3ccccc3)c(=O)[nH]c2=O)cc1OC ?
MrgX1 allo act: inactive; RGS4 act: inactive; RGS4 block: inactive; MrgX1 agonist: inactive; MrgX1 antag: inactive

How did CC(=O)CC1(O)C(=O)Nc2ccccc21 (stereo not drawn) do in these assays?
MrgX1 allo act: inactive; RGS4 act: inactive; RGS4 block: inactive; MrgX1 agonist: inactive; MrgX1 antag: inactive

What do the screens show for `Cc1ccc(S(=O)(=O)N(C)C)cc1-n1c(SCC(=O)Nc2ccc(F)c(F)c2F)nc2ccccc2c1=O`?
MrgX1 allo act: inactive; RGS4 act: inactive; RGS4 block: inactive; MrgX1 agonist: inactive; MrgX1 antag: inactive

What do the screens show for `Cc1csc(C(C#N)C(=O)c2cc3ccccc3o2)n1` (stereo not drawn)?
MrgX1 allo act: inactive; RGS4 act: inactive; RGS4 block: inactive; MrgX1 agonist: inactive; MrgX1 antag: inactive

How did Cc1ccc(-c2nn3cnnc3c3ccccc23)cc1 do in these assays?
MrgX1 allo act: inactive; RGS4 act: inactive; RGS4 block: inactive; MrgX1 agonist: inactive; MrgX1 antag: inactive

Results for COC(=O)C1=C(C)OC(N)=C(C#N)C1c1ccco1 (stereo not drawn) ?
MrgX1 allo act: inactive; RGS4 act: inactive; RGS4 block: inactive; MrgX1 agonist: inactive; MrgX1 antag: inactive

How did Cc1cccc(N2CCN(C(=O)Cc3cn(C)c4ccccc34)CC2)c1C do in these assays?
MrgX1 allo act: inactive; RGS4 act: inactive; RGS4 block: inactive; MrgX1 agonist: inactive; MrgX1 antag: -4.7; MrgX1 antag conf: 81%; HEK293 Ca flux: inactive; HEK293 Ca counter: inactive; HEK293 Ca cntr2: inactive

How did CCOC(=O)C1=C(CC)Nc2ccccc2N=C1NC(=O)Nc1ccc(Cl)c(Cl)c1 do in these assays?
MrgX1 allo act: inactive; RGS4 act: inactive; RGS4 block: inactive; MrgX1 agonist: inactive; MrgX1 antag: -6.1; MrgX1 antag conf: 50%; HEK293 Ca flux: inactive; HEK293 Ca counter: inactive; HEK293 Ca cntr2: inactive

What do the screens show for `CCN(CC(=O)N1CCOCC1)S(=O)(=O)c1ccc(F)cc1`?
MrgX1 allo act: inactive; RGS4 act: inactive; RGS4 block: inactive; MrgX1 agonist: inactive; MrgX1 antag: inactive

What do the screens show for `O=C(Nc1ccc(Cl)cc1)N(Cc1cccnc1)Cc1ccco1`?
MrgX1 allo act: inactive; RGS4 act: inactive; RGS4 block: inactive; MrgX1 agonist: inactive; MrgX1 antag: -5.7; MrgX1 antag conf: inactive; HEK293 Ca flux: inactive; HEK293 Ca counter: inactive; HEK293 Ca cntr2: inactive

Results for CCN1CCN(C(=O)C2CCN(Cc3cc(Cl)ccc3O)CC2)CC1 ?
MrgX1 allo act: inactive; RGS4 act: inactive; RGS4 block: inactive; MrgX1 agonist: inactive; MrgX1 antag: -7.71; MrgX1 antag conf: inactive; HEK293 Ca flux: inactive; HEK293 Ca counter: inactive; HEK293 Ca cntr2: inactive
